Assay results: ChEMBL document CHEMBL2346496, “Discovery of new benzothiazole-based inhibitors of breakpoint cluster region-Abelson kinase including the T315I mutant” (J Med Chem, 2013)
Values after ≈ are worked out from the molar mass of the structure shown. Blank lines part the entries; values can stand above or below the compound they belong to.

Assays:
[1] = cells; details: Mus musculus, BaF3, 48 h
[2] = cells; details: Mus musculus, BaF3, 48 h; remark: listed apart in the source
[3] = Aqueous solubility of the compound at pH 6.7; assay type: physicochemical
[4] = system: K562; assay: cells; details: Homo sapiens
[5] = cells; details: Mus musculus, BaF3, 48 h; remark: listed apart in the source
[6] = Stability of the compound at 37 degC at pH 6.7 after 24 hrs by UPLC method; assay type: physicochemical; details: buffer, read-out: Stability
How it was run: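 Stability followed by UPLC over 24 h at 37 °C, pH 6.7.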

[7] = target: Tyrosine-protein kinase ABL1 (Homo sapiens, UniProt P00519, T315I); assay: Inhibition of breakpoint cluster region-Abelson tyrosine kinase T315I mutant (unknown origin) using [gamma-33P]ATP as substrate by radiometric kinase assay
[8] = species: Homo sapiens; assay: Inhibition of CDK11 (unknown origin) at 1 uM relative to control; values are per cent of control
[9] = target: Serine/threonine-protein kinase PLK3 (Homo sapiens) (UniProt Q9H4B4); assay: Inhibition of PLK3 (unknown origin) at 1 uM relative to control; values are per cent of control
[10] = target: Platelet-derived growth factor receptor beta (Homo sapiens) (UniProt P09619); assay: Inhibition of PDGFRB (unknown origin) at 1 uM relative to control; values are per cent of control
[11] = target: Mast/stem cell growth factor receptor Kit (Homo sapiens) (UniProt P10721); assay: Inhibition of KIT (unknown origin) at 1 uM relative to control; values are per cent of control
[12] = target: Dual specificity mitogen-activated protein kinase kinase 2 (Homo sapiens) (UniProt P36507); assay: Inhibition of MEK2 (unknown origin) at 1 uM relative to control; values are per cent of control
[13] = target: Dual specificity mitogen-activated protein kinase kinase 1 (Homo sapiens) (UniProt Q02750); assay: Inhibition of MEK1 (unknown origin) at 1 uM relative to control; values are per cent of control
[14] = target: Epidermal growth factor receptor (Homo sapiens) (UniProt P00533); assay: Inhibition of EGFR (unknown origin) at 1 uM relative to control; values are per cent of control
[15] = system: Tyrosine-protein kinase ABL1 (Homo sapiens), P00519 [E255K]; assay: Inhibition of phosphorylated breakpoint cluster region-Abelson tyrosine kinase E255K mutant (unknown origin) at 1 uM relative to control; values are per cent of control
[16] = target: Inhibitor of nuclear factor kappa-B kinase subunit alpha (Homo sapiens) (UniProt O15111); assay: Inhibition of IKK alpha (unknown origin) at 1 uM relative to control; values are per cent of control
[17] = target: Focal adhesion kinase 1 (Homo sapiens) (UniProt Q05397); assay: Inhibition of FAK (unknown origin) at 1 uM relative to control; values are per cent of control
[18] = target: Mitogen-activated protein kinase 14 (Homo sapiens) (UniProt Q16539); assay: Inhibition of P38alpha (unknown origin) at 1 uM relative to control; values are per cent of control
[19] = system: Tyrosine-protein kinase ABL1 (Homo sapiens), P00519 [T315I]; assay: Inhibition of breakpoint cluster region-Abelson tyrosine kinase T315I mutant (unknown origin) at 1 uM relative to control; values are per cent of control
[20] = target: Cyclin-dependent kinase 2 (Homo sapiens) (UniProt P24941); assay: Inhibition of CDK2 (unknown origin) at 1 uM relative to control; values are per cent of control
[21] = target: Angiopoietin-1 receptor (Homo sapiens) (UniProt Q02763); assay: Inhibition of TIE2 (unknown origin) at 1 uM relative to control; values are per cent of control
[22] = target: Mitogen-activated protein kinase 8 (Homo sapiens) (UniProt P45983); assay: Inhibition of JNK1 (unknown origin) at 1 uM relative to control; values are per cent of control
[23] = target: 3-phosphoinositide-dependent protein kinase 1 (Homo sapiens) (UniProt O15530); assay: Inhibition of PDPK1 (unknown origin) at 1 uM relative to control; values are per cent of control
[24] = target: Insulin-like growth factor 1 receptor (Homo sapiens) (UniProt P08069); assay: Inhibition of IGF1R (unknown origin) at 1 uM relative to control; values are per cent of control
[25] = species: Homo sapiens; assay: Inhibition of phosphorylated breakpoint cluster region-Abelson tyrosine kinase (unknown origin) at 1 uM relative to control; values are per cent of control
[26] = target: Phosphatidylinositol 4,5-bisphosphate 3-kinase catalytic subunit alpha isoform (Homo sapiens) (UniProt P42336); assay: Inhibition of PI3KCA (unknown origin) at 1 uM relative to control; values are per cent of control
[27] = target: RAC-alpha serine/threonine-protein kinase (Homo sapiens) (UniProt P31749); assay: Inhibition of AKT1 (unknown origin) at 1 uM relative to control; values are per cent of control
[28] = target: Ribosomal protein S6 kinase alpha-3 (Homo sapiens) (UniProt P51812); assay: Inhibition of RSK2 (unknown origin) at 1 uM relative to control; values are per cent of control
[29] = target: Mitogen-activated protein kinase 3 (Homo sapiens) (UniProt P27361); assay: Inhibition of ERK1 (unknown origin) at 1 uM relative to control; values are per cent of control
[30] = target: Proto-oncogene tyrosine-protein kinase Src (Homo sapiens) (UniProt P12931); assay: Inhibition of SRC (unknown origin) at 1 uM relative to control; values are per cent of control
[31] = target: cAMP-dependent protein kinase catalytic subunit alpha (Homo sapiens) (UniProt P17612); assay: Inhibition of PKAC-a (unknown origin) at 1 uM relative to control; values are per cent of control
[32] = target: Fibroblast growth factor receptor 2 (Homo sapiens) (UniProt P21802); assay: Inhibition of FGFR2 (unknown origin) at 1 uM relative to control; values are per cent of control
[33] = target: Rho-associated protein kinase 2 (Homo sapiens) (UniProt O75116); assay: Inhibition of ROCK2 (unknown origin) at 1 uM relative to control; values are per cent of control
[34] = target: Aurora kinase A (Homo sapiens) (UniProt O14965); assay: Inhibition of AURKA (unknown origin) at 1 uM relative to control; values are per cent of control
[35] = target: Glycogen synthase kinase-3 beta (Homo sapiens) (UniProt P49841); assay: Inhibition of GSK3b (unknown origin) at 1 uM relative to control; values are per cent of control
[36] = target: Serine/threonine-protein kinase PLK1 (Homo sapiens) (UniProt P53350); assay: Inhibition of PLK1 (unknown origin) at 1 uM relative to control; values are per cent of control
[37] = target: Vascular endothelial growth factor receptor 2 (Homo sapiens) (UniProt P35968); assay: Inhibition of VEGFR2 (unknown origin) at 1 uM relative to control; values are per cent of control
[38] = target: Hepatocyte growth factor receptor (Homo sapiens) (UniProt P08581); assay: Inhibition of MET (unknown origin) at 1 uM relative to control; values are per cent of control
[39] = target: Serine/threonine-protein kinase pim-1 (Homo sapiens) (UniProt P11309); assay: Inhibition of PIM1 (unknown origin) at 1 uM relative to control; values are per cent of control
[40] = target: Serine/threonine-protein kinase B-raf (Homo sapiens) (UniProt P15056); assay: Inhibition of BRAF (unknown origin) at 1 uM relative to control; values are per cent of control
[41] = target: Platelet-derived growth factor receptor alpha (Homo sapiens) (UniProt P16234); assay: Inhibition of PDGFRA (unknown origin) at 1 uM relative to control; values are per cent of control
[42] = target: Aurora kinase B (Homo sapiens) (UniProt Q96GD4); assay: Inhibition of AURKB (unknown origin) at 1 uM relative to control; values are per cent of control
[43] = target: Serine/threonine-protein kinase PAK 1 (Homo sapiens) (UniProt Q13153); assay: Inhibition of PAK1 (unknown origin) at 1 uM relative to control; values are per cent of control
[44] = target: Tyrosine-protein kinase JAK2 (Homo sapiens) (UniProt O60674); assay: Inhibition of JAK2 (unknown origin) at 1 uM relative to control; values are per cent of control
[45] = target: Receptor-type tyrosine-protein kinase FLT3 (Homo sapiens) (UniProt P36888); assay: Inhibition of FLT3 (unknown origin) at 1 uM relative to control; values are per cent of control
[46] = system: BaF3; assay: Cytotoxicity against mouse BA/F3 cells transfected with Bcr-Abl T315I mutant after 48 hrs by XTT assay

Chain of Fibroblast growth factor receptor 2 (Homo sapiens) (P21802 22-821 limits assumed): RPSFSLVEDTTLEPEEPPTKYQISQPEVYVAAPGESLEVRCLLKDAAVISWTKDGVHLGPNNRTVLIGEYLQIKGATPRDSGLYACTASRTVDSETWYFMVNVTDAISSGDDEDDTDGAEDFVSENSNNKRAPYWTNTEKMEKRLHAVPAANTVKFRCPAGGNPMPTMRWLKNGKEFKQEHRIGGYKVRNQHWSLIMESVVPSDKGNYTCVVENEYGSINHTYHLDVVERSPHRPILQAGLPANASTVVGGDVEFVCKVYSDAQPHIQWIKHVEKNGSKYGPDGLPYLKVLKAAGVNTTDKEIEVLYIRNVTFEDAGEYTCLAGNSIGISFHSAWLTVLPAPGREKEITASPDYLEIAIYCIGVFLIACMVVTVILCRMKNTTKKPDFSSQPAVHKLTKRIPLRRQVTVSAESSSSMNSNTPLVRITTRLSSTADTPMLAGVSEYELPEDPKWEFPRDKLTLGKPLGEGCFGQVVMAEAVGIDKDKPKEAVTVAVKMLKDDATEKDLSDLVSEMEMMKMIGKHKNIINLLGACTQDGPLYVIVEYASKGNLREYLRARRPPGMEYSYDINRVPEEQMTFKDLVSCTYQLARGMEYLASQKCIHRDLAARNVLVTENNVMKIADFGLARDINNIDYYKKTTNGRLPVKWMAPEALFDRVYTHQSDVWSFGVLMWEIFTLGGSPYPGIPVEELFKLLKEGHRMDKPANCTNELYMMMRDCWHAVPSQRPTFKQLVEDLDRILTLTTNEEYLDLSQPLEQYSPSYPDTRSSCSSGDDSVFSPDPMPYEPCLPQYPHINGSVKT
Chain of Dual specificity mitogen-activated protein kinase kinase 1 (Homo sapiens) (Q02750 whole entry): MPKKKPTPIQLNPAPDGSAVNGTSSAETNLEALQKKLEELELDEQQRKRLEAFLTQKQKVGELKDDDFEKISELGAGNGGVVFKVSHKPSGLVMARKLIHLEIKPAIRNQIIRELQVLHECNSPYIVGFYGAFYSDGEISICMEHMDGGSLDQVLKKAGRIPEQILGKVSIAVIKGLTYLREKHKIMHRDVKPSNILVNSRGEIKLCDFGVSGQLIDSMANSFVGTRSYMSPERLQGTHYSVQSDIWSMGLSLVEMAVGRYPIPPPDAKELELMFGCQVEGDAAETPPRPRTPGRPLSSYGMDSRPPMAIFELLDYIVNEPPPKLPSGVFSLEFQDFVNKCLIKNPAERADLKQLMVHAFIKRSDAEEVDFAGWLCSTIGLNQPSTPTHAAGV
Chain of Platelet-derived growth factor receptor beta (Homo sapiens) (P09619 whole entry): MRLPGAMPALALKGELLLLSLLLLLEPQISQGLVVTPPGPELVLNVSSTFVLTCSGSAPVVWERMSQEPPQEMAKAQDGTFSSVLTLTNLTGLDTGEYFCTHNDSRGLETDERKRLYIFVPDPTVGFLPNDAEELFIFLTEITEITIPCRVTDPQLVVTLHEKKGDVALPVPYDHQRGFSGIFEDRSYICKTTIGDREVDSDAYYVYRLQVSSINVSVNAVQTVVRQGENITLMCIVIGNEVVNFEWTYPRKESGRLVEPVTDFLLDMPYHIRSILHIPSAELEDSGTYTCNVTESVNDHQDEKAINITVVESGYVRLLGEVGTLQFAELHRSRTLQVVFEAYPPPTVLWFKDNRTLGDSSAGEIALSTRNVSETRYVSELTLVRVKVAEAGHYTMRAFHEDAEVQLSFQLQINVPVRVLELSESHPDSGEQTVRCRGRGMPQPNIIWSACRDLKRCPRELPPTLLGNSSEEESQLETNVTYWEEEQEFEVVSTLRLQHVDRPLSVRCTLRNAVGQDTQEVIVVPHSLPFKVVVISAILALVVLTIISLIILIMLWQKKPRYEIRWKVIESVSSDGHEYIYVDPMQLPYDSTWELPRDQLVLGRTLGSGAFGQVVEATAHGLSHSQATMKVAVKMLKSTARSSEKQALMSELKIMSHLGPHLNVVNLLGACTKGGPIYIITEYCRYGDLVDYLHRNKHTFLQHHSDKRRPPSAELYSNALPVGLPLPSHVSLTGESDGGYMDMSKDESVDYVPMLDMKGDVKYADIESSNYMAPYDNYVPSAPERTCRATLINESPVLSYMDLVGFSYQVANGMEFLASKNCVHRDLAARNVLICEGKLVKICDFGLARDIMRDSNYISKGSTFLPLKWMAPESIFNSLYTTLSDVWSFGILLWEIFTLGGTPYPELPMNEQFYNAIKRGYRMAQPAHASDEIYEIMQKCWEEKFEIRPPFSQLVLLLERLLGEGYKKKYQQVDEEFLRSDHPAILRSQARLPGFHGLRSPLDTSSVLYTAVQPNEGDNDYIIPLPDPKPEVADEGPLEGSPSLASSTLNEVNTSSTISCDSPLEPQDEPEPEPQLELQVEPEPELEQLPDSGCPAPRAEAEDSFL
Chain of Serine/threonine-protein kinase B-raf (Homo sapiens) (P15056 whole entry): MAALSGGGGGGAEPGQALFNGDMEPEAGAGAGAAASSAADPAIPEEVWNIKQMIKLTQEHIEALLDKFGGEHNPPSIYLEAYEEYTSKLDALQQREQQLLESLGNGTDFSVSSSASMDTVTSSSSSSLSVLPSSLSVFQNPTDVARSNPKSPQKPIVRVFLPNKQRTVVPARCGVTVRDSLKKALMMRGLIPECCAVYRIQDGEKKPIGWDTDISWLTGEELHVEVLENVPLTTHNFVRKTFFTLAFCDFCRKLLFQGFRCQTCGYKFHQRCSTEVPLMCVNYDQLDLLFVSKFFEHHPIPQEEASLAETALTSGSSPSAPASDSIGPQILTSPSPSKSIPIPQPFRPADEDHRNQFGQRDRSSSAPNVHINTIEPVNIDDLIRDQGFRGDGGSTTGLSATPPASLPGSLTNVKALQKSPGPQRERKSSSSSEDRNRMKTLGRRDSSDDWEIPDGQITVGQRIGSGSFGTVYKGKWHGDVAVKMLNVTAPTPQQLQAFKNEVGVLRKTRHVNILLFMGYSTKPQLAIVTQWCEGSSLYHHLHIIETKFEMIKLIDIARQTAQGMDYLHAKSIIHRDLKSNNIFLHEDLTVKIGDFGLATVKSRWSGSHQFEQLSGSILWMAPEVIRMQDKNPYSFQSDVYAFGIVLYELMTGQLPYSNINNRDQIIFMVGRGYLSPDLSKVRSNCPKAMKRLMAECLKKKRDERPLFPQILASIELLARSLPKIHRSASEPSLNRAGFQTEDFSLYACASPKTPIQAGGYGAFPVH
Chain of Proto-oncogene tyrosine-protein kinase Src (Homo sapiens) (P12931 2-536 limits assumed): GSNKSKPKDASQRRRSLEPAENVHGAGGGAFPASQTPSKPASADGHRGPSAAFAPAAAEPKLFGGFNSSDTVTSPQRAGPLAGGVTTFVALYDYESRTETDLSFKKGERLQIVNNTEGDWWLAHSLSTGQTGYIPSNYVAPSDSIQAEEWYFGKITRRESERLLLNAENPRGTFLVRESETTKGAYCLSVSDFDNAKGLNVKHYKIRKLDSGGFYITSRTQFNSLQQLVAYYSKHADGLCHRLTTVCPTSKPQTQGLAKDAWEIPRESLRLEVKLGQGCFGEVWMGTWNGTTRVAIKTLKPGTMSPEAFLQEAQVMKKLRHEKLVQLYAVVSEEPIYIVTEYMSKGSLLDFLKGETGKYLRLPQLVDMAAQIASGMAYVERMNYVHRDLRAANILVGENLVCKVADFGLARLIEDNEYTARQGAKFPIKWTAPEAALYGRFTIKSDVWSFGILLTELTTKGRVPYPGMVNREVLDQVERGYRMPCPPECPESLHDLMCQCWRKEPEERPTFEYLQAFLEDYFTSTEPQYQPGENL
Chain of Platelet-derived growth factor receptor alpha (Homo sapiens) (P16234 whole entry): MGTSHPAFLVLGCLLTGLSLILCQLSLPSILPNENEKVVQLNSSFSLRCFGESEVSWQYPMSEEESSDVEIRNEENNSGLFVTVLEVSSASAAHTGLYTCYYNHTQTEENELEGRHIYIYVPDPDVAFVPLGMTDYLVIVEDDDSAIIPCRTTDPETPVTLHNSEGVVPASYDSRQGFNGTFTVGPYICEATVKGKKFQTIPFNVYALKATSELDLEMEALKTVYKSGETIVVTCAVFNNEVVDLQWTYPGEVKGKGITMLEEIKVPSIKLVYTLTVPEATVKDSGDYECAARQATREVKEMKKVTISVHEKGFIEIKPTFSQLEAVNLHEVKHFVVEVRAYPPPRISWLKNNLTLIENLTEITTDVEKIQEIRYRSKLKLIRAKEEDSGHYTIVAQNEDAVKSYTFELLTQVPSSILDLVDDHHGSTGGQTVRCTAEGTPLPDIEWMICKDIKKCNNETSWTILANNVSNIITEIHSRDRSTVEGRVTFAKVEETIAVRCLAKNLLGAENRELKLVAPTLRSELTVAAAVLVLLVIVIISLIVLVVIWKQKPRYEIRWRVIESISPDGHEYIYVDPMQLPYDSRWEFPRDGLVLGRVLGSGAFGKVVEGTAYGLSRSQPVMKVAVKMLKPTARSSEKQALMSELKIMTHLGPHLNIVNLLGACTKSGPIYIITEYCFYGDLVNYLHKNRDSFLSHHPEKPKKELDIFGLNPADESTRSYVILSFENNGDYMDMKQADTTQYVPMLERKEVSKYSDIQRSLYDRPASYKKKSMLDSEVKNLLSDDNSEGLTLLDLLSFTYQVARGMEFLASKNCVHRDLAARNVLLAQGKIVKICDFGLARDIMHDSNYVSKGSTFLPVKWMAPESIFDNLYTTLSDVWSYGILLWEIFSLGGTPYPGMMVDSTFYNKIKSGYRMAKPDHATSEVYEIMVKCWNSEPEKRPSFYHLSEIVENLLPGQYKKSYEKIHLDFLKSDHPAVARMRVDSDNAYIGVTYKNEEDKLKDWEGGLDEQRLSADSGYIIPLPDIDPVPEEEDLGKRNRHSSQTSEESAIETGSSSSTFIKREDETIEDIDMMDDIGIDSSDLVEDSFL
Chain of Mitogen-activated protein kinase 3 (Homo sapiens) (P27361 whole entry): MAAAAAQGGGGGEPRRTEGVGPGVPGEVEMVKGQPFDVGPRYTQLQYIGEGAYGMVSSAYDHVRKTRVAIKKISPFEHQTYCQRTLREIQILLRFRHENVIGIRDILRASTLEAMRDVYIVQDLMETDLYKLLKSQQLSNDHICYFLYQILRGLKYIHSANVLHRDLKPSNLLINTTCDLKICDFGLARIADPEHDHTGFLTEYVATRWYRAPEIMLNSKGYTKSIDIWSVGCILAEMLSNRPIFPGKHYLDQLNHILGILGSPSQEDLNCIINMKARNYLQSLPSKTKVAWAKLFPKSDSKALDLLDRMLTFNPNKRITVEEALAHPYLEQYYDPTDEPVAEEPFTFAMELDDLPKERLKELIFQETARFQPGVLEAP

Structure (SMILES): CCc1ccccc1-c1ccc2nc(NC(=O)NCCN(C)C)sc2c1
IC50 [1]: 310 nM
IC50 [2]: 410 nM

Structure (SMILES): CCOc1ccccc1-c1ccc2nc(NC(=O)NCCN3CCOCC3)sc2c1
IC50 [1]: 210 nM
IC50 [2]: 1090 nM

Structure (SMILES): Cc1ccc(NC(=O)c2ccc(CN3CCN(C)CC3)cc2)cc1Nc1nccc(-c2cccnc2)n1 [IMATINIB]
IC50 [1]: 92 nM
IC50 [2]: 4790 nM
IC50 [4]: 170 nM
IC50 [5]: > 10000 nM

Structure (SMILES): COc1ccccc1-c1ccc2nc(NC(=O)NCCCO)sc2c1
IC50 [1]: 82 nM
IC50 [2]: 290 nM

Structure (SMILES): CCNC(=O)Nc1nc2ccc(C(=O)N3CCN(C)CC3)cc2[nH]1
IC50 [7]: > 100000 nM

Structure (SMILES): CCc1ccccc1-c1ccc2nc(NC(=O)NCCN3CCOCC3)sc2c1
IC50 [1]: 280 nM
IC50 [2]: 1440 nM

Structure (SMILES): COC(=O)Nc1nc2ccc(C(=O)c3cccs3)cc2[nH]1 [NOCODAZOLE]
IC50 [7]: 640 nM

Structure (SMILES): COc1ccccc1-c1ccc2nc(NC(=O)NCCN3CCOCC3)sc2c1
IC50 [1]: 100 nM
IC50 [2]: 290 nM
inhibition [46]: Dose-dependent effect

Other lines, results leading:

solubility [3]: 2240 µg/mL (≈ 5260 µM)
IC50 [1]: 46 nM
IC50 [2]: 78 nM
IC50 [4]: 420 nM
IC50 [5]: > 10000 nM
remaining at 24 h [6]: 99.7%
Structure (SMILES): COc1ccccc1-c1ccc2nc(NC(=O)NCCN3CCN(C)CC3)sc2c1

IC50 [1]: 180 nM
IC50 [2]: 1350 nM
Structure (SMILES): CCOc1ccccc1-c1ccc2nc(NC(=O)NCCO)sc2c1

IC50 [1]: 110 nM
IC50 [2]: 870 nM
Structure (SMILES): CCOc1ccccc1-c1ccc2nc(NC(=O)NCCN3CCNCC3)sc2c1

solubility [3]: 7.49 µg/mL (≈ 21.8 µM)
IC50 [1]: 89 nM
IC50 [2]: 140 nM
IC50 [4]: 120 nM
IC50 [5]: > 10000 nM
remaining at 24 h [6]: 100%
Structure (SMILES): COc1ccccc1-c1ccc2nc(NC(=O)NCCO)sc2c1

solubility [3]: 0.0227 µg/mL (≈ 0.0693 µM)
residual activity [8]: 100%
residual activity [9]: 87%
residual activity [10]: 16%
residual activity [11]: 79%
residual activity [12]: 100%
residual activity [13]: 100%
residual activity [14]: 100%
residual activity [15]: 4.5%
residual activity [16]: 100%
residual activity [17]: 100%
residual activity [18]: 100%
residual activity [19]: 4.5%
IC50 [1]: 3570 nM
residual activity [20]: 100%
IC50 [2]: 2140 nM
residual activity [21]: 100%
residual activity [22]: 100%
residual activity [23]: 67%
residual activity [24]: 100%
residual activity [25]: 5%
residual activity [26]: 100%
residual activity [27]: 67%
residual activity [28]: 58%
residual activity [29]: 100%
residual activity [30]: 72%
residual activity [31]: 100%
residual activity [32]: 100%
residual activity [33]: 100%
residual activity [34]: 100%
residual activity [35]: 100%
IC50 [7]: 0.11 nM
residual activity [36]: 100%
residual activity [37]: 98%
residual activity [38]: 100%
residual activity [39]: 100%
residual activity [40]: 100%
residual activity [41]: 79%
residual activity [42]: 100%
residual activity [43]: 93%
residual activity [44]: 100%
remaining at 24 h [6]: 100%
residual activity [45]: 94%
Structure (SMILES): CCNC(=O)Nc1nc2ccc(-c3ccccc3OC)cc2s1

IC50 [7]: > 100000 nM
Structure (SMILES): CCNC(=O)Nc1nc2ccc(C(=O)Nc3ccncc3)cc2[nH]1

IC50 [1]: 120 nM
IC50 [2]: 560 nM
Structure (SMILES): CCOc1ccccc1-c1ccc2nc(NC(=O)NCCCO)sc2c1
